Results reported in PubChem BioAssay AID623990 (Broad Institute, 2012).
Activity calls are given as the source filed them.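 Rule for the calls: active = falling cell signal with fitted IC50 no higher than a set limit, twice the top tested dose; inconclusive = flat fit with toxicity between 30 and 70%, or poor fit; inactive = the rest.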

test system: not listed separately; assay: HeLa cell cytotoxicity, dose response, cytotoxicity control for pyoverdine/PvdQ inhibitor project, CellTiter-Glo luminescence, dry powder, set 2 (AID 623990); conditions: HeLa viability, CellTiter-Glo ATP luminescence; at 120 µM (top of the series)
Method in brief: (§1)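 System – HeLa cells · Amount – 2,500 HeLa cells per well · Medium – phenol red-free DMEM, 10% FBS · Compound dosing – 3-fold dose series · Timing – cells settled 24 h at 37 °C, then compound exposure 48 h · Measured by – CellTiter-Glo luciferase luminescence (0.5X reagent), reporting intracellular ATP · Evaluation – cell viability from luminescent signal, signal drop indicating toxicity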

Structure (SMILES)	activity change, negative = toxicity
N#CC1c2ccc(Cl)cc2CCc2cccnc21 (stereo unspecified)	2.14% (inactive)
CCCCC(C#N)c1ccc(Cl)cc1 (stereo unspecified)	13.5% (inactive)
N#CC(c1ccc(Cl)cc1)c1ccccn1 (stereo unspecified)	5.57% (inactive)
CCCCC(C#N)c1ccc(F)cn1 (stereo unspecified)	7.3% (inactive)
N#CC(c1ccc(F)cc1)c1cccc(Cl)n1 (stereo unspecified)	-3.39% (inactive)
COCCNC(C#N)c1ccc(Cl)cc1 (stereo unspecified)	4.87% (inactive)
N#CC(c1ccc(F)cc1)c1cccc(C(F)(F)F)n1 (stereo unspecified)	13.5% (inactive)
Clc1ccc(C(c2cccc(Cl)n2)c2nn[nH]n2)cc1 (stereo unspecified)	8.71% (inactive)
CCCCC(C#N)c1ccc(Cl)cn1 (stereo unspecified)	27.3% (inactive)
CN(C)CCCC(C#N)c1ccc(Cl)cc1 (stereo unspecified)	23.3% (inactive)
COCCOCCC(C#N)c1ccc(F)cc1 (stereo unspecified)	3.67% (inactive)
COCCC(C#N)c1ccc(F)cc1 (stereo unspecified)	6.44% (inactive)
CCCCC(C#N)c1ccc(F)cc1 (stereo unspecified)	5.81% (inactive)
N#CC(c1ccc(Cl)cc1)c1cccc(C(F)(F)F)n1 (stereo unspecified)	10.3% (inactive)
N#CC(c1ccc(Cl)cc1)N1CCCC1 (stereo unspecified)	30.4% (inactive)
N#CC(c1ccc(Cl)cc1)c1cccc(Cl)n1 (stereo unspecified)	12.2% (inactive)
CCCCC(C#N)c1ccccn1 (stereo unspecified)	2.12% (inactive)
N#Cc1cccc(C(C#N)c2ccc(F)cc2)n1 (stereo unspecified)	4.63% (inactive)
COCCOCCC(C#N)c1ccc(Cl)cc1 (stereo unspecified)	-0.038% (inactive)
N#CC(c1ccc(C(F)(F)F)c(Cl)n1)c1ccccc1OC(F)(F)F (stereo unspecified)	5.17% (inactive)

test system: HeLa viability, CellTiter-Glo ATP luminescence; assay: as above; conditions: not given
Method in brief: as §1

Structure (SMILES)	IC50
N#CC(c1cccc(C(F)(F)F)n1)c1ccc(Cl)cc1F (stereo unspecified)	> 240 µM (inactive)
N#CC(c1cccc(Cl)n1)c1ccc(Cl)cc1F (stereo unspecified)	111 µM
COCCC(C#N)c1ccc(Cl)cc1 (stereo unspecified)	62.2 µM
N#CC(c1ccc(Cl)cc1)c1ncccc1Cl (stereo unspecified)	> 240 µM (inactive)
CN(C)CCCC(C#N)c1ccc(F)cc1 (stereo unspecified)	> 240 µM (inactive)
CCCCC(c1ccc(Cl)cc1)c1nn[nH]n1 (stereo unspecified)	> 240 µM (inactive)
